Measured values: ChEMBL document CHEMBL1128569, “N-acyl-2-substituted-1,3-thiazolidines, a new class of non-narcotic antitussive agents: studies leading to the discovery of ethyl 2-[(2-methoxyphenoxy)methyl]-beta-oxothiazolidine-3-propanoate” (J Med Chem, 1995)

Key:
Cavia porcellus [1] = assay: Antitussive activity by inhibition of irritant citric acid aerosol-induced coughing in guinea pig upon oral administration.; assay type: functional
Summary of the method: (§1)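 Male guinea pigs (350-400 g) exposed in a box to 7.5% citric acid aerosol for 5 min, and coughs counted as the basal value. Next day, after overnight fasting, animals (6-8/dose) were gavaged with compound in water or 0.5% methyl cellulose (2 mL/kg) 1 h before re-exposure. Activity is the reduction in coughs versus the basal count. ED50 is the dose giving 50% reduction (Cochran and Snedecor).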

Cavia porcellus [2] = assay: Inhibition of irritant electrically-induced coughing in guinea pig trachea following p.o. administration.; assay type: functional; details: po
Summary of the method: (§2)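 Guinea pigs under ketamine (10 mg/kg im) and xylazine (3 mg/kg im) anaesthesia, with an electrode wrapped around the trachea about 1.5 cm above the bifurcation and an indifferent electrode on the dorsal skin. Coughs during stimulation counted as the basal value. Groups of 6-8/dose were gavaged with compound in water or 0.5% methyl cellulose (2 mL/kg). Activity is the cough reduction versus basal. ED50 is the dose giving 50% reduction.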

[3] = Acute toxicity was determined in mice upon peroral administration; assay type: organism-based; details: mouse, in vivo, po
Summary of the method: (§3)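 Swiss mice of both sexes, groups of six, dosed by gavage at several doses up to 1000 mg/kg. Compound dissolved in water or suspended in 0.5% carboxymethyl cellulose, 10 mL/kg. Deaths recorded over 1-7 days. LD50 obtained by logit transformation.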

Cavia porcellus [4] = assay: Antitussive activity was evaluated by inhibition of irritant electrically-induced coughing in guinea pig trachea upon oral administration at 30 mg/kg; assay type: functional; summary of the method: as §2
Cavia porcellus [5] = assay: Antitussive activity was evaluated by inhibition of irritant citric acid aerosol-induced coughing in guinea pig upon oral administration at 30 mg/kg dose; assay type: functional; summary of the method: as §1
[6] = Lethality in mice following p.o. administration.; assay type: ADME, organism-based; details: mouse, in vivo, po; summary of the method: as §3
Cavia porcellus [7] = assay: Antitussive activity was evaluated by inhibition of irritant aerosol-induced coughing by (po) administration of 30 mg/kg in guinea pig; assay type: functional; summary of the method: as §1
Cavia porcellus [8] = assay: Antitussive activity was evaluated by inhibition of irritant aerosol-induced coughing by (po) administration in guinea pig; assay type: functional; summary of the method: as §1
Cavia porcellus [9] = assay: Antitussive activity was evaluated by inhibition of irritant electrically-induced coughing by (po) administration in guinea pig; assay type: functional; summary of the method: as §2

CCOC(=O)CC(=O)N1CCSC1COc1ccccc1OC (configuration not stated) [MOGUISTEINE]
ED50 (Cavia porcellus [1]): 21 mg/kg
ED50 (Cavia porcellus [2]): 11 mg/kg
LD50 [3]: > 1000 mg/kg

CCN(CC)CCNC(=O)CC(=O)N1CCSC1COc1ccccc1OC (configuration not stated)
ED50 (Cavia porcellus [1]): 56 mg/kg
inhibition in vivo at 30 mg/kg (Cavia porcellus [4]): < 20%
LD50 [3]: 250 mg/kg

Oc1ccccc1OCC1NCCS1 (configuration not stated)
LD50 [3]: > 1000 mg/kg

COc1ccccc1OCC1SCCN1C(=O)Cn1ccnc1 (configuration not stated)
ED50 (Cavia porcellus [1]): 50 mg/kg
LD50 [3]: 966 mg/kg

CCOC(=O)C(C)(C)C(=O)N1CCSC1COc1ccccc1OC (configuration not stated)
ED50 (Cavia porcellus [1]): 61 mg/kg
ED50 (Cavia porcellus [2]): 48 mg/kg
LD50 [3]: > 1000 mg/kg

COc1ccccc1SCC1SCCN1C(=O)CN1CCN(C)CC1 (configuration not stated)
inhibition in vivo at 30 mg/kg (Cavia porcellus [5]): < 20%

CC(=O)SCC(=O)N1CCSC1COc1ccccc1C (configuration not stated)
LD50 [6]: > 1000 mg/kg
inhibition in vivo at 30 mg/kg (Cavia porcellus [7]): < 20%

COc1ccccc1OCC1N(C(=O)CC(=O)O)CC[S+]1[O-] (configuration not stated)
ED50 (Cavia porcellus [1]): 20 mg/kg
LD50 [3]: > 1000 mg/kg

COc1ccccc1OCC1SCCN1C(=O)/C=C/c1ccc(O)c(O)c1 (configuration not stated)
LD50 [6]: > 1000 mg/kg
inhibition in vivo at 30 mg/kg (Cavia porcellus [7]): < 20%

COc1ccc2c(c1)[C@]13CCCC[C@@H]1[C@H](C2)N(C)CC3 [DEXTROMETHORPHAN]
ED50 (Cavia porcellus [8]): 48 mg/kg
ED50 (Cavia porcellus [9]): 16 mg/kg

CC(=O)SCC(=O)N1CCSC1COc1ccccc1O (configuration not stated)
ED50 (Cavia porcellus [8]): 60 mg/kg
LD50 [6]: > 1000 mg/kg

COc1ccccc1OCC1SCCN1C(=O)CN1CCOCC1.Cl (configuration not stated)
inhibition in vivo at 30 mg/kg (Cavia porcellus [5]): < 20%
LD50 [3]: 612 mg/kg

COc1ccccc1OCC1SCCN1C(=O)C[S+](C)[O-] (configuration not stated)
ED50 (Cavia porcellus [1]): 25 mg/kg
ED50 (Cavia porcellus [2]): 10 mg/kg
LD50 [3]: > 1000 mg/kg

COC(=O)c1ccc(OCC2SCCN2C(=O)Cn2ccnc2)cc1 (configuration not stated)
ED50 (Cavia porcellus [1]): 62 mg/kg
LD50 [3]: > 1000 mg/kg

COc1ccccc1SCC1SCCN1C(=O)Cn1ccnc1 (configuration not stated)
inhibition in vivo at 30 mg/kg (Cavia porcellus [5]): < 20%
LD50 [3]: 958 mg/kg

COc1ccccc1OCC1N(C(=O)CSC(C)=O)CC[S+]1[O-] (configuration not stated)
LD50 [6]: 620 mg/kg
inhibition in vivo at 30 mg/kg (Cavia porcellus [7]): < 20%

COc1ccc(OCC2SCCN2C(=O)Cn2ccnc2)cc1 (configuration not stated)
ED50 (Cavia porcellus [1]): 48 mg/kg
LD50 [3]: > 1000 mg/kg

COc1ccccc1OCC1SCCN1C(=O)CN1CCN(C)CC1.Cl.Cl (configuration not stated)
inhibition in vivo at 30 mg/kg (Cavia porcellus [4]): < 20%
LD50 [3]: 818 mg/kg

CCOC(=O)CC(=O)N1CCSC1COc1ccccc1O (configuration not stated)
ED50 (Cavia porcellus [1]): 20 mg/kg
LD50 [3]: > 1000 mg/kg

COc1ccccc1OCC1SCCN1C(=O)CC(=O)N1CCN(C(c2ccc(F)cc2)c2ccc(F)cc2)CC1 (configuration not stated)
ED50 (Cavia porcellus [1]): 26 mg/kg
ED50 (Cavia porcellus [2]): 32 mg/kg
LD50 [3]: > 1000 mg/kg

COc1ccccc1OCC1SCCN1C(=O)CNC(C)=O (configuration not stated)
ED50 (Cavia porcellus [1]): 40 mg/kg
LD50 [3]: > 1000 mg/kg

COc1ccccc1OCC1N(C(=O)C[S+](C)[O-])CC[S+]1[O-] (configuration not stated)
LD50 [3]: > 1000 mg/kg

COc1ccccc1OCC1SCCN1C(=O)CC(=O)NCc1cccnc1.O=C(O)/C=C/C(=O)O (configuration not stated)
ED50 (Cavia porcellus [1]): 57 mg/kg
LD50 [3]: 677 mg/kg

CCOC(=O)CC(=O)N1CC[S+]([O-])C1COc1ccccc1OC (configuration not stated)
ED50 (Cavia porcellus [1]): 27 mg/kg
ED50 (Cavia porcellus [2]): 28 mg/kg
LD50 [3]: > 1000 mg/kg

CCC(=O)SCC(=O)N1CCSC1COc1ccccc1OC (configuration not stated)
inhibition in vivo at 30 mg/kg (Cavia porcellus [7]): < 20%

CCCC(=O)CC(=O)N1CCSC1COc1ccccc1OC (configuration not stated)
ED50 (Cavia porcellus [1]): 42 mg/kg

COc1ccc2c3c1O[C@H]1[C@@H](O)C=C[C@H]4[C@@H](C2)N(C)CC[C@@]341.COc1ccc2c3c1O[C@H]1[C@@H](O)C=C[C@H]4[C@@H](C2)N(C)CC[C@@]341.O.O=P(O)(O)O.O=P(O)(O)O [CODEINE PHOSPHATE]
ED50 (Cavia porcellus [8]): 29 mg/kg
ED50 (Cavia porcellus [9]): 14 mg/kg

C=CC(=O)N1CCSC1COc1ccccc1OC (configuration not stated)
ED50 (Cavia porcellus [1]): 74 mg/kg
LD50 [3]: 718 mg/kg

CC(=O)SCC(=O)N1CCSC1CCc1ccccc1O (configuration not stated)
ED50 (Cavia porcellus [8]): 61 mg/kg
LD50 [6]: > 1000 mg/kg

COc1ccccc1OCC1SCCN1C(=O)CC(=O)N1CCN(C(c2ccccc2)c2ccccc2)CC1 (configuration not stated)
ED50 (Cavia porcellus [1]): 66 mg/kg
ED50 (Cavia porcellus [2]): 44 mg/kg
LD50 [3]: > 1000 mg/kg

O=C(Cn1ccnc1)N1CCSC1COc1ccccc1O (configuration not stated)
ED50 (Cavia porcellus [2]): 27 mg/kg

COc1ccccc1OCC1SCCN1C(=O)CC(=O)NCc1ccncc1.Cl (configuration not stated)
ED50 (Cavia porcellus [1]): 23 mg/kg
ED50 (Cavia porcellus [2]): 13 mg/kg
LD50 [3]: 707 mg/kg

COc1ccccc1OCC1SCCN1C(=O)CS (configuration not stated)
inhibition in vivo at 30 mg/kg (Cavia porcellus [5]): < 20%
